# APP 5'UTR act = APP 5'UTR luciferase reporter activation; SH-SY5Y APP 5'UTR luciferase reporter, luminescence; zero percent = DMSO vehicle wells; AID 1276; activation, % at 2 µM; 190,000 tested, 1% active;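 active means activation above a set limit, based on mean plus 3 SD of controls, cut at about 140% in these data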
# FLuc act counter = firefly luciferase counter-screen for stimulation assays | P08659 | AID 1027 | activation factor at 10 µM | 200,000 tested, under 10 active | ATPlite luciferase biochemical, luminescence, 10 min; 0 = ATP-free wells, 1 = DMSO control;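 active means luciferase activation factor, scaled between plate controls, of at least 2 with compound at 10 µM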
# Target sequence (P08659 whole entry, looked up): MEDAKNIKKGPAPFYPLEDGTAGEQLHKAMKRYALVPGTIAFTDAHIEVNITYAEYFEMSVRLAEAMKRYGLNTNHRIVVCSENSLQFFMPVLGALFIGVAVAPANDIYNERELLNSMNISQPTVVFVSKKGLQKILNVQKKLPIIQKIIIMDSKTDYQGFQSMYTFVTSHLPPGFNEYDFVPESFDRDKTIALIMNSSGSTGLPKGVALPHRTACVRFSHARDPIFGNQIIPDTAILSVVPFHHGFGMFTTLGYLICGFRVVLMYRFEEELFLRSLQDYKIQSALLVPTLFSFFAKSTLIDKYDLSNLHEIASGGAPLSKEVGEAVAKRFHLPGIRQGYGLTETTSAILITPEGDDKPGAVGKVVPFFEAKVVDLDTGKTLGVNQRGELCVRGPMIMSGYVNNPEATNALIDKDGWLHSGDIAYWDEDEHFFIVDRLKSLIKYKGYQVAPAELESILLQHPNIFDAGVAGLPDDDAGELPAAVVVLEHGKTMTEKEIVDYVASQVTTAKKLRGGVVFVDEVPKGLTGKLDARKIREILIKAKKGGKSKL
#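 Assay system – cell-free luciferase reagent · Medium – PBS-based ATP solution · Dosing – test compounds dosed from 2 mM stocks in 100% DMSO · Timing – 10 min, room temperature · Technique – light output (luminescence) · Measure – luminescence gain marking luciferase activators · Controls – No-ATP low control, compound-free enzyme-plus-ATP high control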
# FLuc inh counter = counter-screen for luciferase assay inhibitors: firefly luciferase inhibition; P08659; inhibition, % at 10 µM; ATPLite firefly luciferase biochemical luminescence, 10 min; 200,000 tested, 1.5% active;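 active means inhibition above about 50% when tested at 10 µM, limit read from the data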
# NF-kB expr up = raises NF-kB expression in human neuronal cells; NF-kB reporter expression; hits give high values; fold change at 12.5 µM; 190,000 tested, 1.6% active; AID 1239; in the data active means fold change above about 3.3
# STAT1 act = increases IFN-gamma driven STAT1 reporter signal; NIH 3T3 STAT1-luciferase reporter, luminescence; 100% = IFN-gamma alone, no compound; activation (% of control), % at 5.5 µM; 200,000 tested, 2.6% active;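 active means activation above the screen-wide mean activation plus 3 SD, cut at about 130% in these data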;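 further: raw ratio to IFN-gamma control signal so 100% means no change and 0% no light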
# STAT1 activ conf = STAT1 activation, confirmation assay. shares compounds with STAT1 act. NIH 3T3 STAT1-luciferase reporter, IFN-gamma potentiation, luminescence; 100% = IFN-gamma EC80 alone, no compound. activation (% of control), % at 5.7 µM. 1,200 tested, 97% active. AID 1262;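 active means activation above a set limit carried over from the earlier primary STAT1 screen, cut at about 140% in these data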;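 further: simple ratio to median IFN-gamma plus DMSO wells so 0% means no light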
# NFkB act STAT1ct = activates NF-kappaB, counter-screen to STAT1 activators; shares compounds with STAT1 act; HEK293T NF-kB luciferase reporter, TNF-alpha stimulated, luminescence; 100% = TNF-alpha with vehicle only; activation (% of control), % at 5.7 µM; 1,200 tested, 43% active;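 active means activation above the mean of solvent-only control wells plus 3 SD, set per campaign, cut at about 130% in these data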;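 further: TNF-alpha given at a submaximal dose yielding about 80% of full reporter signal; values are well signal over median control so 100% means no change and 0% no light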
# STAT3 act 2 = counter-screen for STAT1 activators: human STAT3 activation; shares compounds with STAT1 act; U3A cells STAT3-luciferase reporter, IL-6, luminescence; cells lack STAT1; 100 = IL-6 alone, no compound effect; activation (% of control), % at 5.7 µM; 1,200 tested, 46% active; AID 1316;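 active means activation above the solvent-only control well mean plus 3 SD, set per plate batch, cut at about 110% in these data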;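 further: 0% = no luminescence and 100% = median IL-6 plus DMSO wells; higher means more STAT3 reporter activation so hits are non-selective activators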
# The depositor's hits bear a star; . = not tested or not shown. Sampled rows, rich in hits. Any-hit rate of the full collection: about 4.3%.
SMILES,APP 5'UTR act,FLuc act counter,FLuc inh counter,NF-kB expr up,STAT1 act,STAT1 activ conf,NFkB act STAT1ct,STAT3 act 2
O=C(N/N=C/c1cccnc1)C(O)(c1ccccc1)c1ccccc1,-8,1.1,-8,1.2,97,.,.,.
COc1ccc(NC(=O)c2ccc(-c3ccc([N+](=O)[O-])cc3)o2)cc1,19,1,3,1.1,108,.,.,.
CCCN(CCC)CCNC(=S)Nc1ccc2nc3n(c(=O)c2c1)CCCCC3,18,1,-5,0.95,91,.,.,.
COc1ccccc1NC(=O)CC(NC1CCCCC1)C(=O)O (stereo unspecified),-1,1.1,-10,1.1,90,.,.,.
O=C(COC(=O)c1cc(=O)c2ccccc2o1)Nc1ccc2ccccc2c1,-13,1.1,-6,1.2,92,.,.,.
COc1cc(OC)cc(C(=O)N2CCC(n3c(C)nc4cc(F)ccc43)CC2)c1,2,1,-4,0.77,107,.,.,.
COc1ccc(-c2ccc(-c3noc(-c4cccc(OC)c4)n3)c(OC)n2)cc1,-7,1,1,1.1,98,.,.,.
COc1ccccc1C(=O)Nc1cc2ccccc2oc1=O,16,0.9,14,2.3,121,.,.,.
c1ccc2nc3c(nc2c1)[nH]c1ccccc13,257*,0.6,45,5.9*,160*,202*,132,126*
CC(C)(C)c1ccc(OCCn2ccccc2=O)cc1,115,0.9,8,5.5*,177*,197*,128,117*
CCOc1ccc(C(=O)/C=C/c2ccc(SC)cc2)cc1,4,0.8,18,0.99,101,.,.,.
CC1Cc2ccccc2N1C(=O)/C=C/c1cccc(F)c1 (stereo unspecified),189*,0.7,33,6.3*,158*,202*,141*,106
CCN(CC)S(=O)(=O)c1ccc(-c2nnc(SCC(=O)Nc3nc(C)cs3)o2)cc1,2,1,2,1.1,90,.,.,.
Cc1nc(Nc2ccccc2)sc1-c1ccccc1,187*,0.2,85*,8.8*,193*,242*,130,107
COc1ccc(-c2nc3n(n2)C(c2ccccc2Cl)C(C(N)=O)=C(C)N3)cc1 (stereo unspecified),-25,1.1,-5,1.1,104,.,.,.
COc1ccc(-c2noc(-c3ccco3)n2)cc1OC,124,0.7,32,5.7*,152*,202*,137*,119*
CCCCNC(=S)Nc1ccc(-c2nc3ccc(C)cc3s2)cc1,180*,0.5,48,11*,151*,210*,143*,100
N#C/C(=N\Nc1ccc(Cl)cc1)C(=N)N1CCCCCC1,236*,0.9,14,1.3,158*,305*,135*,116*
O=C(Nc1ccn(Cc2ccc(Cl)cc2)n1)c1ccccc1,47,0.7,25,2.5,151*,152*,122,112*
CC(=O)Nc1cccc(NC(=O)c2cc3ccccc3o2)c1,125,0.4,64*,3.4*,156*,178*,135*,109
COc1cccc(-c2noc(-c3ccoc3C)n2)c1,109,0.6,35,2.9,160*,192*,134*,111*
CCOC(=O)c1sc2nc(NC(=O)C(C)(C)C)sc2c1C,126,0.8,18,0.9,157*,202*,134*,102
COc1ccc(CC(=O)Nc2nnc(C(C)(C)C)s2)cc1OC,12,1.1,-6,1.1,78,.,.,.
Cc1ccc2c(Cl)cc(Cl)c(OCC(=O)Nc3ccc(C)c(S(=O)(=O)N(C)C)c3)c2n1,3,1,-3,0.99,102,.,.,.
O=C(Nc1cnccn1)Nc1ccc(Cl)cc1Cl,33,1.1,-6,1.3,117,.,.,.
SMILES,APP 5'UTR act,FLuc act counter,FLuc inh counter,NF-kB expr up,STAT1 act,STAT1 activ conf,NFkB act STAT1ct,STAT3 act 2
O=c1c(C=NCCN2CCNCC2)c(-c2ccccc2)[nH]n1-c1ccc([N+](=O)[O-])cc1,8,1,-3,1.8,168*,145*,125,120*
CCCCCNCC(=O)Nc1cccc(C(=O)Nc2cccc(C(F)(F)F)c2)c1,23,1,-1,0.73,88,.,.,.
Oc1ccc(/C=N/Nc2ccc(C(F)(F)F)cn2)cc1,127,0.9,6,4.8*,168*,172*,108,99
Cc1cc(C(=O)Nc2ccccc2)oc1C,98,0.7,26,3.5*,155*,170*,136*,110
O=Cc1cn(-c2ccccc2)nc1-c1ccc2c(c1)OCCO2,140*,0.8,16,6.9*,160*,193*,134*,110
CCC(=O)Nc1nc(-c2ccc3c(c2)OCCO3)cs1,147*,0.6,38,7.1*,153*,212*,145*,110
Cc1ccc2nc(SCn3nnc4ccccc4c3=O)[nH]c2c1,175*,0.9,12,3.8*,163*,180*,120,129*
O=C(Cc1ccccc1)Nc1nc(-c2cccs2)cs1,14,0.9,13,1.2,103,.,.,.
COCCNc1nnc(SC(C)C(=O)Nc2ccc(-c3nc4ccc(C)cc4s3)cc2)s1 (stereo unspecified),-14,0.7,32,4.5*,160*,200*,123,102
N#C/C(=C/c1ccco1)c1nc2ccccc2s1,186*,0.3,70*,8.1*,165*,226*,131,140*
O=C(Oc1ccc(-n2cnnn2)cc1)c1ccccc1,6,1,-3,1.1,110,.,.,.
O=C(Nc1cccnc1)c1cc2c(ccc3ccccc32)o1,220*,0.6,39,5.3*,177*,260*,144*,111*
Cc1nc2c(cnn2-c2ccccc2)c(=O)[nH]1,0,1.1,-6,.,111,.,.,.
COc1ccc(C(=O)CSc2nnc3ccccn23)cc1OC,11,1.1,-6,1.3,104,.,.,.
O=C(OCc1csc(Nc2ccccc2)n1)c1ccc(Cl)cc1,18,1.1,-8,1.1,102,.,.,.
Cc1nnc(SCC(=O)Nc2cccc(S(=O)(=O)N(C)c3ccccc3)c2)s1,31,1,2,0.76,85,.,.,.
O=C(/C=C/Nc1ccc(F)c(F)c1)c1cccs1,144*,0.2,80*,9.8*,169*,229*,122,132*
CCc1nnc(NC(=O)C2COc3ccccc3O2)s1 (stereo unspecified),50,1,-1,2.2,114,.,.,.
Cc1ccc2nc(SCC(=O)c3c(C)[nH]c4ccccc34)[nH]c2c1,3,1,4,0.89,103,.,.,.
COc1ccc(N2C(=O)C(F)(F)C2c2ccc(C)cc2)cc1OC (stereo unspecified),10,1,-2,1.1,94,.,.,.

# High-throughput results as filed in PubChem BioAssay.
